From PubChem BioAssay AID588621 (Sanford-Burnham Center for Chemical Genomics, 2011)
The campaign covered roughly 360,000 compounds. About 890 (0.25%) were called active.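 How the source made its calls: active means inhibition at 20 µM, scaled per plate between control wells, above about 37% (limit read from the data); inactive means the rest.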 The list comes from a sample in which actives are over-represented; it also holds similar structures and randomly drawn compounds.

molecular target: Tyrosine-protein phosphatase non-receptor type 5 (Homo sapiens) (UniProt P54829); assay: STEP phosphatase inhibitors, primary screen, biochemical, fluorescence intensity, uHTS (AID 588621); details: recombinant STEP, OMFP fluorogenic substrate, at 20 µM, active compounds read high;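 further: 0% = DMSO with enzyme and substrate and 100% = substrate only without enzyme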
In short: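 Material: STEP (striatal-enriched tyrosine phosphatase) enzyme, cell-free | Medium: 50 mM Bis-Tris pH 6.0 with 2.5 mM DTT and 0.005% Tween 20 | Read-out: Percent inhibition scaled to no-enzyme and uninhibited-enzyme controls, plate-pattern corrected | Signal: Fluorescence read at 480 nm ex / 540 nm em | Times: 20 min reaction, room temperature, in the dark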

Chain of Tyrosine-protein phosphatase non-receptor type 5 (Homo sapiens) (P54829 whole entry, looked up): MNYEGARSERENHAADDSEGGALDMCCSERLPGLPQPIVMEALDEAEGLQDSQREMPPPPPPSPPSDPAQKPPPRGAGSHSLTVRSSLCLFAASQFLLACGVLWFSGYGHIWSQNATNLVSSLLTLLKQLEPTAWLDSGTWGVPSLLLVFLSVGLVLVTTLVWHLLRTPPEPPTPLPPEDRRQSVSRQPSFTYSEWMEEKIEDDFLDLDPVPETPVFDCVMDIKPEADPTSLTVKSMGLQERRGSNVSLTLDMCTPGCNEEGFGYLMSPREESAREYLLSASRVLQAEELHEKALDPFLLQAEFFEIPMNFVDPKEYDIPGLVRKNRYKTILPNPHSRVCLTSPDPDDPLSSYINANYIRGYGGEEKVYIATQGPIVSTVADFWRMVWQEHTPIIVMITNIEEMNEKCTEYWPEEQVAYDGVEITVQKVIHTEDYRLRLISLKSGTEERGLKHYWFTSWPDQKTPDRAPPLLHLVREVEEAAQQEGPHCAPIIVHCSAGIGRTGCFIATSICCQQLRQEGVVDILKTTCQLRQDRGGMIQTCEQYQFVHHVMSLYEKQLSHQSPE

inhibition, inactive:
Cc1cc(OC(=O)c2ccccc2)c([N+](=O)[O-])c(=O)[nH]1 -3.5%, Cc1ccccc1C#CC1=CC(=O)CC(C)(C)C1 0.4%, CCOc1ccc(C(=O)NCC(=O)N2CCN(c3ccc(C(F)(F)F)cn3)CC2)cc1 -0.1%, CC(=O)c1ccc(NC(=O)CSC(=S)N2CCCC2)cc1 0.8%, O=C(Nc1cccnc1)c1ccc(Cl)cc1[N+](=O)[O-] 0.9%, CCc1ccc(C2C(C#N)=C(N)N(N3CCOCC3)C3=C2C(=O)CC(C)(C)C3)s1 (stereo not given) -1.9%, CCNC(=O)C1CCCN(C(=O)c2cc(F)ccc2C)CC1 (stereo not given) 1%, CCCCOc1ccc(NC(=O)[C@@H]2CCCN2C(=O)C2CCN(S(=O)(=O)c3ccc(C)cc3)CC2)cc1 -0.4%, COc1cc(OC)c(-n2cc(-c3ccc(Cl)cc3)[nH]c2=O)cc1Cl 0.7%, Cc1ccc(F)cc1NC(=O)N1CCCN(c2ccc(C(F)(F)F)cn2)CC1 -0.3%, COc1ccc(CCN2CC(C(=O)NCCN3CCNC3=O)CCC2=O)cc1 (stereo not given) -4.2%, COc1cccc(NC(=O)CN(C)C(=O)CSC(=S)N2CCCC2)c1 -1.5%, CC(C)C(O)C1CCN(Cc2nc(Cc3ccccc3Cl)no2)CC1 (stereo not given) -0.6%, CC(Oc1ccc(Cl)cc1)c1ccnn1S(C)(=O)=O (stereo not given) -1.9%, COc1ccc(C2COC(=O)C2=N)c(NC(=O)c2ccccc2)c1 (stereo not given) 1.3%, Cc1ccccc1CC1(CO)CCCN(Cc2ccc3c(c2)OCCO3)C1 (stereo not given) -4%, O=C(OCC(=O)N1CCN(C(=O)c2ccco2)CC1)c1ccccc1Cc1ccccc1 -3.5%, CCNC(=S)N1CCN(c2ncccn2)CC1 -5.9%, Cc1ccc(-n2c(SCC(=O)NCc3ccc4c(c3)OCO4)nnc2-c2cccnc2)c(C)c1 -2.7%, Oc1ccccc1C=NC1CCCCC1N=Cc1ccccc1O (stereo not given) 2.7%, COC(=O)c1cc2occc2n1Cc1nc(-c2ccccc2C)oc1C -0.6%, O=C(NCc1ccco1)C1CCCN(S(=O)(=O)c2cnc[nH]2)C1 (stereo not given) -0.7%, CC(O)C(NS(=O)(=O)c1ccc(Cl)cc1)C(=O)OCc1cc([N+](=O)[O-])cc2c1OCOC2 (stereo not given) -3.7%, CC(=O)c1nc(N2C(=O)C3CC=C(C)CC3C2=O)sc1C (stereo not given) -0.6%, OCc1n[nH]c(CO)n1 -3.3%, C/C(O)=C\c1nc(=O)c2c(C)cc(C)nc2n1-c1ccccc1 1.8%, CN(C(=O)CSc1nnc(N)s1)c1c(N)n(Cc2ccccc2)c(=O)[nH]c1=O 2%, O=C(COC(=O)c1cc([N+](=O)[O-])ccc1NCc1ccccc1)NC1CCCCC1 0.9%, S=C(c1ccc(-c2ccccc2)o1)N1CCCCC1 10%, C/C(=N\OC(=O)c1ccccc1)c1c(C)nc2cc(C)ccn12 -1.4%, CNC(=O)NC(=O)C(OC(=O)c1cccc(S(=O)(=O)N2CCCCC2)c1)c1ccccc1 (stereo not given) -0.2%, S=C(NCCCc1ccccc1)Nc1ccc(Br)cc1 1.3%, Cc1ccnc(NS(=O)(=O)c2ccc(NC(=O)c3ccc(S(=O)(=O)N(C)C)cc3)cc2)n1 10.2%, Cc1c(C#N)c2ncn(CC#N)c(=O)c2n1-c1ccccc1 -3.8%, CSCCC(NC(=O)COc1ccccc1)C(=O)N(C)CC(=O)Nc1ccc(C)cc1 (stereo not given) -3.9%, Cc1nc2ccc(NC(=S)N3CCC(C)CC3)cc2nc1C 2.1%, O=C(COc1ccccc1F)NNC(=O)c1ccc(N2CCCCC2)c([N+](=O)[O-])c1 0.7%, O=C(OCC(=O)N1CCCC1)c1ccc(Cl)nc1 -2.6%, Cc1ccn2c(=O)nc(SCC(=O)NCc3ccc(F)cc3)nc2c1 0.1%, CCc1ccccc1N(CC(=O)NCCSCc1ccco1)S(C)(=O)=O -1.4%, CCCCC(=O)Nc1nc(C)c(-c2csc(Nc3ccc(Cl)cc3)n2)s1 -1.7%, Cn1c(Cc2csc(N)n2)nnc1SC/C=C/c1ccccc1 -1.7%, CCOc1cc(CO)ccc1OCC(=O)N1CCCCC1 -1.4%, CCOc1ccc(N(CC(=O)NCC2CCCO2)S(=O)(=O)c2ccc(C)cc2)cc1 (stereo not given) 0.9%, O=C(COC(=O)/C=C/c1ccc(Br)o1)Nc1cccc(S(=O)(=O)N2CCOCC2)c1 2.1%, COc1ccc(CCNc2cc(C)nc3c(-c4ccc(Cl)cc4)c(C)nn23)cc1OC -0.7%, O=C1C(=O)N(CCN2CCOCC2)C(c2ccccn2)/C1=C(/O)c1ccc(Cl)cc1 (stereo not given) -3.3%, Cc1ccc(S(=O)(=O)c2c[nH]c3ccc(C)cc3c2=O)cc1 -0.1%, O=C(Nc1ccc(N2CCN(C(=O)C3CC3)CC2)cc1)c1cccs1 -1.5%, Cc1ccc(OCC(=O)NCCCNC(=O)c2cccnc2)cc1C 2.8%, O=C(c1cc2ccccc2s1)N1CCN(c2ccccn2)CC1 -0.1%

inhibition, active:
N#Cc1ccc(C(=O)Nc2cccc3cccnc23)c(F)c1 97.4%, Cc1ccc(S(=O)(=O)c2c[nH]c3ccc(Cl)cc3c2=O)cc1 37.4%, N#Cc1c(-c2cccs2)nc(SCC(=O)c2ccc(Br)cc2)[nH]c1=O 78.8%, O=C(Nc1cccnc1)c1cc2cc(Br)ccc2oc1=O 86.4%, COCCNC(=O)Nc1ccc2nc(-c3ccco3)c(-c3ccco3)nc2c1 60.1%, Cc1ccc(-c2nnc(-c3ccc(NC(=O)c4cccs4)cc3)o2)cc1 54.4%, COc1cccc(/C=N/NC(=O)c2[nH]nc3c2CCc2ccccc2-3)c1O 80%, Nc1c(Cl)cc(-c2csc(N3CCCC3c3nc4cc(Cl)c(Cl)cc4n3CCOCCO)n2)cc1Cl (stereo not given) 36.9%, OCCN1CCN(C(=S)c2ccc(-c3ccccc3)cc2)CC1 92.5%
